Reference: ChEMBL document CHEMBL1130878 (Bioorg Med Chem Lett, 1998)
Blank lines part the entries; values can stand above or below the molecule they belong to.

Assays:
[1] = Compound was evaluated for maximum concentration after treatment with oral dose of 2 mgkg to male wistar rats; assay type: ADME, organism-based; parameters: dose 2 mgkg, route oral; conditions: rat, in vivo, 2 mg/kg
Procedure, shortened: (§1)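 Male and female Wistar rats, n = 3 per group, received a single dose of either 1 mg/kg iv or 2 mg/kg orally. Plasma levels were followed after dosing. Half-life was taken over the interval 1-8 h post administration. Oral bioavailability was derived against the iv data.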

[2] = Compound was evaluated for AUC after treatment with iv dose of 1 mgkg to female cynomolgus monkey; assay type: ADME, organism-based; parameters: dose 1 mgkg, route intravenous; conditions: cercopithecidae, in vivo, 1 mg/kg
Procedure, shortened: (§2)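 A female cynomolgus monkey (n = 1) received a single dose of either 1 mg/kg iv or 2 mg/kg orally. Plasma concentration-time data gave Cmax, tmax, AUC, clearance and Vss. Half-life was calculated over 1-8 h post administration.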

Rattus norvegicus [3] = assay: Effect of compound on motor activity of spontaneously hypertensive rats after single oral administration of 1 mg/Kg dose; assay type: functional
Procedure, shortened: (§3)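 Conscious spontaneously hypertensive rats were given a single oral dose at 12:00, with 5% arabic gum as the control vehicle. Heart rate and motor activity were monitored by telemetry. Change from a 3 h predrug period (9:00-12:00) was expressed as AUC0-12h (12:00-24:00). n = 6-13 per group, mean ± SEM, ANOVA with Dunnett's test vs control.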

Rattus norvegicus [4] = assay: Compound was evaluated for AUC after treatment with oral dose of 2 mgkg to male wistar rats; assay type: ADME, organism-based; parameters: dose 2 mgkg, route oral; conditions: in vivo, 2 mg/kg; procedure, shortened: as §1
Rattus norvegicus [5] = species: Rattus norvegicus; assay: Compound was evaluated for the functional assay performed by obtaining ET-1 concentration-response curves [pA2(ETA)] in isolated rat aortic rings; conditions: Aorta, read-out: pA2 (converted)
Procedure, shortened: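 Functional ETA assay: ET-1 concentration-response curves in isolated rat aortic rings with the endothelium removed. Antagonism is expressed as pA2.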

[6] = Compound was evaluated for maximum concentration after treatment with oral dose of 2 mgkg to female wistar rats; assay type: ADME, organism-based; parameters: dose 2 mgkg, route oral; conditions: rat, in vivo, 2 mg/kg; procedure, shortened: as §1
[7] = Compound was evaluated for volume of distribution (steady state) after treatment with iv dose of 1 mgkg to female cynomolgus monkey; assay type: ADME, organism-based; parameters: dose 1 mgkg, route intravenous; conditions: cercopithecidae, in vivo, 1 mg/kg, read-out: Vss; procedure, shortened: as §2
[8] = Compound was evaluated for clearance after treatment with iv dose of 1 mgkg to female wistar rats; assay type: ADME, organism-based; parameters: dose 1 mgkg, route intravenous; conditions: rat, in vivo, 1 mg/kg; procedure, shortened: as §1
Rattus norvegicus [9] = assay: Effect of compound on motor activity of spontaneously hypertensive rats after single oral administration of 10 mg/Kg dose; assay type: functional; procedure, shortened: as §3
Rattus norvegicus [10] = assay: Effect of compound on motor activity of spontaneously hypertensive rats after single oral administration of 30 mg/Kg dose; assay type: functional; procedure, shortened: as §3
Rattus norvegicus [11] = assay: Compound was evaluated for AUC after treatment with iv dose of 1 mgkg to male wistar rats; assay type: ADME, organism-based; parameters: dose 1 mgkg, route intravenous; conditions: in vivo, 1 mg/kg; procedure, shortened: as §1
Rattus norvegicus [12] = assay: Effect of compound on heart rate activity of spontaneously hypertensive rats after single oral administration of 0.3 mg/Kg dose; assay type: functional; procedure, shortened: as §3
Oryctolagus cuniculus = species: Oryctolagus cuniculus; assay: Compound was evaluated for the functional assay performed by obtaining sarafotoxin 6c concentration-response curves [pA2(ETB)] in isolated rabbit jugularis vein
Rattus norvegicus [13] = assay: Effect of compound on motor activity of spontaneously hypertensive rats after single oral administration of 3 mg/Kg dose; assay type: functional; procedure, shortened: as §3
[14] = Compound was evaluated for clearance after treatment with iv dose of 1 mgkg to male wistar rats; assay type: ADME, organism-based; parameters: dose 1 mgkg, route intravenous; conditions: rat, in vivo, 1 mg/kg; procedure, shortened: as §1
Rattus norvegicus [15] = assay: Effect of compound on heart rate activity of spontaneously hypertensive rats after single oral administration of 3 mg/Kg dose; assay type: functional; procedure, shortened: as §3
[16] = Compound was evaluated for volume of distribution (steady state) after treatment with iv dose of 1 mgkg to female wistar rats; assay type: ADME, organism-based; parameters: dose 1 mgkg, route intravenous; conditions: rat, in vivo, 1 mg/kg, read-out: Vss; procedure, shortened: as §1
Rattus norvegicus [17] = assay: Effect of compound on heart rate activity of spontaneously hypertensive rats after single oral administration of 0.1 mg/Kg dose; assay type: functional; procedure, shortened: as §3
Rattus norvegicus [18] = assay: Compound was evaluated for AUC after treatment with oral dose of 2 mgkg to female wistar rats; assay type: ADME, organism-based; parameters: dose 2 mgkg, route oral; conditions: in vivo, 2 mg/kg; procedure, shortened: as §1
[19] = Compound was evaluated for maximum concentration after treatment with oral dose of 2 mgkg to female cynomolgus monkey; assay type: ADME, organism-based; parameters: dose 2 mgkg, route oral; conditions: cercopithecidae, in vivo, 2 mg/kg; procedure, shortened: as §2
Rattus norvegicus [20] = assay: Effect of compound on heart rate activity of spontaneously hypertensive rats after single oral administration of 0.03 mg/Kg dose; assay type: functional; procedure, shortened: as §3
[21] = Compound was evaluated for half life after treatment with iv dose of 1 mgkg to male wistar rats; assay type: ADME, organism-based; parameters: dose 1 mgkg, route intravenous; conditions: rat, in vivo, 1 mg/kg; procedure, shortened: as §1
Rattus norvegicus [22] = assay: Effect of compound on motor activity of spontaneously hypertensive rats after single oral administration of 0.3 mg/Kg dose; assay type: functional; procedure, shortened: as §3
[23] = Compound was evaluated for half-life after treatment with iv dose of 1 mgkg to female cynomolgus monkey; assay type: ADME, organism-based; parameters: dose 1 mgkg, route intravenous; conditions: cercopithecidae, in vivo, 1 mg/kg; procedure, shortened: as §2
Rattus norvegicus [24] = assay: ET-1 induced increase in mean arterial pressure following 1 mg/kg oral administration of compound; assay type: functional, Artery
[25] = Compound was evaluated for maximum time to reach Cmax after treatment with oral dose of 2 mgkg to female cynomolgus monkey; assay type: ADME, organism-based; parameters: dose 2 mgkg, route oral; conditions: cercopithecidae, in vivo, 2 mg/kg; procedure, shortened: as §2
Rattus norvegicus [26] = assay: Effect of compound on heart rate activity of spontaneously hypertensive rats after single oral administration of 30 mg/Kg dose; assay type: functional; procedure, shortened: as §3
Rattus norvegicus [27] = assay: Effect of compound on heart rate activity of spontaneously hypertensive rats after single oral administration of 1 mg/Kg dose; assay type: functional; procedure, shortened: as §3
[28] = target: T1, Endothelin receptor type B (Sus scrofa, UniProt P35463); assay: In vitro ability to inhibit specific [125I]ET1 binding to porcine kidney (inner medulla) membranes Endothelin B receptor
T1 sequence (P35463 whole entry): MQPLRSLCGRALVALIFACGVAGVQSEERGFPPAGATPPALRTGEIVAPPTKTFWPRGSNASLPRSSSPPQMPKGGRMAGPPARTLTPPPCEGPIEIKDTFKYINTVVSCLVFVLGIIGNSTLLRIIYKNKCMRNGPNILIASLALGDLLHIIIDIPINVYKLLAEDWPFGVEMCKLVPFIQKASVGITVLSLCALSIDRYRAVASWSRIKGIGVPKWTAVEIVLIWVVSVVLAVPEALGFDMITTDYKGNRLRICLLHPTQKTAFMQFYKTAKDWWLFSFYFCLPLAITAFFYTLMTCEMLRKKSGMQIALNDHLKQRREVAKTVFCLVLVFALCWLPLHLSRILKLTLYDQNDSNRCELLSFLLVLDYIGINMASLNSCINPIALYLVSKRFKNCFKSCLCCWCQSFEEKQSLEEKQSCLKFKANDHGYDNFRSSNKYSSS

Rattus norvegicus [29] = assay: Effect of compound on heart rate activity of spontaneously hypertensive rats after single oral administration of 10 mg/Kg dose; assay type: functional; procedure, shortened: as §3
Endothelin-1 receptor = target: T2, Endothelin-1 receptor (Rattus norvegicus, UniProt P26684); assay: In vitro ability to inhibit specific [125I]ET1 binding to rat aorta membranes Endothelin A receptor; assay type: tissue-based
T2 sequence (P26684 whole entry): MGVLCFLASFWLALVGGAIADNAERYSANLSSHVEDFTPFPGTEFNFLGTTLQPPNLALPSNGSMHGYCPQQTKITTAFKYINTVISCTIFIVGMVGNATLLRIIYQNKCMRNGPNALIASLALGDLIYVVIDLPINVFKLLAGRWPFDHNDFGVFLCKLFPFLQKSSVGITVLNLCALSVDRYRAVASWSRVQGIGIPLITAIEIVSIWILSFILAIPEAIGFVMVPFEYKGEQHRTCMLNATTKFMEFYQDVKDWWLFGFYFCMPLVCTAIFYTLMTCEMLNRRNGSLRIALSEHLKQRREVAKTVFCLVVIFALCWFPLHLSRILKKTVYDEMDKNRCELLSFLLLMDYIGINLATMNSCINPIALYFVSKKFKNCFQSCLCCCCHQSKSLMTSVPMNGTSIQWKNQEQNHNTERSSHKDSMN

[30] = Compound was evaluated for volume of distribution (steady state) after treatment with iv dose of 1 mgkg to male wistar rats; assay type: ADME, organism-based; parameters: dose 1 mgkg, route intravenous; conditions: rat, in vivo, 1 mg/kg, read-out: Vss; procedure, shortened: as §1
Rattus norvegicus [31] = assay: Compound was evaluated for AUC after treatment with iv dose of 1 mgkg to female wistar rats; assay type: ADME, organism-based; parameters: dose 1 mgkg, route intravenous; conditions: in vivo, 1 mg/kg; procedure, shortened: as §1
Rattus norvegicus [32] = assay: ET-1 induced increase in mean arterial pressure following 3 mg/kg oral administration of compound; assay type: functional, Artery
[33] = Compound was evaluated for maximum time to reach Cmax after treatment with oral dose of 2 mgkg to male wistar rats; assay type: ADME, organism-based; parameters: dose 2 mgkg, route oral; conditions: rat, in vivo, 2 mg/kg; procedure, shortened: as §1
Rattus norvegicus [34] = assay: Effect of compound on motor activity of spontaneously hypertensive rats after single oral administration of 0.1 mg/Kg dose; assay type: functional; procedure, shortened: as §3
[35] = Compound was evaluated for maximum time to reach Cmax after treatment with oral dose of 2 mgkg to female wistar rats; assay type: ADME, organism-based; parameters: dose 2 mgkg, route oral; conditions: rat, in vivo, 2 mg/kg; procedure, shortened: as §1
Rattus norvegicus [36] = assay: ET-1 induced increase in mean arterial pressure following 0.3 mg/kg oral administration of compound; assay type: functional, Artery
[37] = Compound was evaluated for half life after treatment with iv dose of 1 mgkg to female wistar rats; assay type: ADME, organism-based; parameters: dose 1 mgkg, route intravenous; conditions: rat, in vivo, 1 mg/kg; procedure, shortened: as §1
Rattus norvegicus [38] = assay: Effect of compound on motor activity of spontaneously hypertensive rats after single oral administration of 0.03 mg/Kg dose; assay type: functional; procedure, shortened: as §3
Rattus norvegicus [39] = assay: ET-1 induced increase in mean arterial pressure following 0.1 mg/kg oral administration of compound; assay type: functional, Artery
[40] = Compound was evaluated for AUC after treatment with oral dose of 2 mgkg to female cynomolgus monkey; assay type: ADME; conditions: cercopithecidae, in vivo; procedure, shortened: as §2
[41] = Compound was evaluated for clearance after treatment with iv dose of 1 mgkg to female cynomolgus monkey; assay type: ADME, organism-based; parameters: dose 1 mgkg, route intravenous; conditions: cercopithecidae, in vivo, 1 mg/kg; procedure, shortened: as §2

Cmax [1]: 1010 ng/mL
AUC [2]: 3300 ng·h/mL
AUC (Rattus norvegicus [4]): 1630 ng·h/mL
Cmax [6]: 3160 ng/mL
Vd [7]: 0.1 L/kg
clearance [8]: 1.67 mL/min/kg
AUC (Rattus norvegicus [11]): 2500 ng·h/mL
clearance [14]: 6.67 mL/min/kg
Vd [16]: 0.2 L/kg
AUC (Rattus norvegicus [18]): 21300 ng·h/mL
Cmax [19]: 3830 ng/mL
half-life [21]: 96 min
half-life [23]: 60 min
Tmax [25]: 30 min
IC50 [28]: 160 nM
IC50 (Endothelin-1 receptor): 0.032 nM
Vd [30]: 0.5 L/kg
AUC (Rattus norvegicus [31]): 15400 ng·h/mL
Tmax [33]: 30 min
Tmax [35]: 30 min
half-life [37]: 102 min
AUC [40]: 4260 ng·h/mL
clearance [41]: 5 mL/min/kg
SMILES: COc1ccc(C(=O)/C(Cc2cc(OC)c(OC)c(OC)c2)=C(\C(=O)[O-])c2ccc3nsnc3c2)cc1F.[Na+]
AUC0-12h ΔMA (Rattus norvegicus [3]): -131 units·h
Kb (Rattus norvegicus [5]): 0.316 nM
AUC0-12h ΔMA (Rattus norvegicus [9]): -131 units·h
AUC0-12h ΔMA (Rattus norvegicus [10]): -99 units·h
AUC0-12h ΔHR (Rattus norvegicus [12]): -413 min-1·h
Kb (Oryctolagus cuniculus): 1000 nM
AUC0-12h ΔMA (Rattus norvegicus [13]): -102 units·h
AUC0-12h ΔHR (Rattus norvegicus [15]): -356 min-1·h
AUC0-12h ΔHR (Rattus norvegicus [17]): -341 min-1·h
AUC0-12h ΔHR (Rattus norvegicus [20]): -384 min-1·h
AUC0-12h ΔMA (Rattus norvegicus [22]): -93 units·h
Mean arterial blood pressure (Rattus norvegicus [24]): 11 mmHg
AUC0-12h ΔHR (Rattus norvegicus [26]): -260 min-1·h
AUC0-12h ΔHR (Rattus norvegicus [27]): -344 min-1·h
AUC0-12h ΔHR (Rattus norvegicus [29]): -349 min-1·h
Mean arterial blood pressure (Rattus norvegicus [32]): 7 mmHg
AUC0-12h ΔMA (Rattus norvegicus [34]): -72 units·h
Mean arterial blood pressure (Rattus norvegicus [36]): 24 mmHg
AUC0-12h ΔMA (Rattus norvegicus [38]): -97 units·h
Mean arterial blood pressure (Rattus norvegicus [39]): 32 mmHg

SMILES: CCCCN(CCCC)C(=O)CN1C[C@H](c2ccc3c(c2)OCO3)[C@@H](C(=O)O)[C@@H]1c1ccc(OC)cc1
Kb (Rattus norvegicus [5]): 2.51 nM
Kb (Oryctolagus cuniculus): 794 nM

IC50 [28]: 820 nM
IC50 (Endothelin-1 receptor): 3.4 nM
SMILES: COc1ccc(C(=O)/C(Cc2ccccc2OC)=C(\C(=O)O)c2ccc3nsnc3c2)cc1
